From ChEMBL document CHEMBL1158763, “Cytotoxic arylnaphthalene lignans from a Vietnamese acanthaceae, Justicia patentiflora” (J Nat Prod, 2005)
Calls of active or inactive are those of the source. The calls are words filed in the database; no cut-off is given here.

Legend:
[1] = test system: KB; experiment: Cytotoxicity against human KB cells; format: functional, cell-based
[2] = test system: MCF7; experiment: Cytotoxicity against doxorubicin-sensitive human MCF7 cells; format: functional, cell-based
[3] = test system: HCT-116; experiment: Cytotoxicity against human HCT116 cells; format: functional, cell-based
[4] = test system: MCF7; experiment: Cytotoxicity against doxorubicin-resistant human MCF7 cells; format: functional, cell-based
Outline: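 Doxorubicin-resistant MCF-7 line derived by prolonged doxorubicin treatment of MCF-7 cells; cytotoxicity assay run per a previously published procedure.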

[5] = test system: HCT-116; experiment: Cell cycle arrest in human HCT116 cells assessed as accumulation at S phase at 10 nM after 48 hrs by flow cytometry; format: functional
[6] = test system: HCT-116; experiment: Cell cycle arrest in human HCT116 cells assessed as accumulation at G0/G1 phase at 10 nM after 48 hrs by flow cytometry; format: functional
[7] = test system: HCT-116; experiment: Cell cycle arrest in human HCT116 cells assessed as accumulation at G2/M phase at 10 nM after 48 hrs by flow cytometry; format: functional
[8] = test system: MCF7; experiment: Cell cycle arrest in human MCF7 cells assessed as accumulation at G0/G1 phase at 10 nM after 48 hrs; format: functional, cell-based
[9] = test system: Mus musculus; experiment: Toxicity in mouse P388 cells implanted in CDF1 mouse assessed as induction of death at 5 mg/kg, ip administered 1 day following implantation; format: organism-based; design: dose 5 mg/kg, route intraperitoneal; conditions: in vivo, 24 h
Outline: (§1)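 10^6 P388 (or P388/F 11782) murine leukemia cells implanted i.v. into CDF1 mice on day zero; single i.p. dose (2.5 or 5 mg/kg) given the day after implantation. Mice weighed twice weekly during treatment, weekly thereafter. Antitumor activity judged by increase in lifespan: ILS (%) = T/C − 100, T/C = median survival treated/control × 100.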

[10] = test system: P388; experiment: Antitumor activity against mouse P388 cells implanted in CDF1 mouse assessed as reduction in body weight at 2.5 mg/kg, ip administered 1 day following implantation; format: functional, organism-based; design: dose 2.5 mg/kg; outline: as §1

Row | Structure (SMILES) | IC50 [1] | IC50 [2] | IC50 [3] | IC50 [4] | Activity [5] | Activity [6] | Activity [7] | Activity [8] | Activity [9] | Activity [10]
1 | COc1cc2c(O[C@H]3O[C@@H](C)[C@@H](OC(C)=O)[C@@H](OC(C)=O)[C@@H]3OC(C)=O)c3c(c(-c4ccc5c(c4)OCO5)c2cc1OC)C(=O)OC3 | 20 nM | 45 nM | 35 nM |  |  |  |  |  |  | 
2 | COc1cc2c(O[C@@H]3O[C@H](CO[C@@H]4OC[C@H](OC(C)=O)[C@H](OC(C)=O)[C@H]4OC(C)=O)[C@H](OC(C)=O)[C@H](OC(C)=O)[C@H]3OC(C)=O)c3c(c(-c4ccc5c(c4)OCO5)c2cc1OC)C(=O)OC3 | 180 nM | 80 nM | 260 nM | 8000 nM |  |  |  |  |  | 
3 | COc1cc2c(O[C@@H]3O[C@H](C)[C@@H](OC(C)=O)[C@H](OC(C)=O)[C@H]3OC(C)=O)c3c(c(-c4ccc5c(c4)OCO5)c2cc1OC)C(=O)OC3 | 14 nM | 2 nM | 16 nM | 65 nM |  |  |  |  |  | 
4 | COc1cc2c(O[C@@H]3O[C@H](CO[C@@H]4OC[C@H](O)[C@H](O)[C@H]4O)[C@H](OC(C)=O)[C@H](OC(C)=O)[C@H]3O)c3c(c(-c4ccc5c(c4)OCO5)c2cc1OC)C(=O)OC3 [4'-O-ACETYLMANANTHOSIDE B] | 500 nM | 260 nM | 1200 nM | 2200 nM |  |  |  |  |  | 
5 | COc1cc2c(O[C@H]3O[C@@H](C)[C@@H](OC(C)=O)[C@@H](O)[C@@H]3O)c3c(c(-c4ccc5c(c4)OCO5)c2cc1OC)C(=O)OC3 [4'-O-ACETYLPATENTIFLORIN B] | 24 nM | 12 nM | 30 nM | 100 nM |  |  |  |  |  | 
6 | CC(=O)O[C@@]12CO[C@@H]1C[C@H](O)[C@@]1(C)C(=O)[C@H](O)C3=C(C)[C@@H](OC(=O)[C@H](O)[C@@H](NC(=O)OC(C)(C)C)c4ccccc4)C[C@@](O)([C@@H](OC(=O)c4ccccc4)[C@H]21)C3(C)C [DOCETAXEL] | 2 nM | 20 nM | 4 nM |  |  |  |  |  |  | 
7 | COc1cc(OC)c2c(-c3ccc4c(c3)OCO4)c3c(c(OC)c2c1O)COC3=O [JUSTICINOL] | 300 nM | 360 nM |  |  |  |  |  |  |  | 
8 | O=C(CC(CO)C(=O)c1ccc2c(c1)OCO2)c1ccc2c(c1)OCO2 (stereo not drawn) [JUSTIFLORINOL] | > 10000 nM |  |  |  |  |  |  |  |  | 
9 | COc1cc2c(O[C@@H]3O[C@H](C)[C@@H](O)[C@H](O)[C@H]3O)c3c(c(-c4ccc5c(c4)OCO5)c2cc1OC)C(=O)OC3 [PATENTIFLORIN A] | 4 nM | 3 nM | 12 nM | 40 nM | 43.4% | 41.9% | 13.5% | Active | Toxic | inactive
10 | COc1cc2c(O[C@H]3O[C@@H](C)[C@@H](O)[C@@H](O)[C@@H]3O)c3c(c(-c4ccc5c(c4)OCO5)c2cc1OC)C(=O)OC3 [PATENTIFLORIN B] | 6 nM | 300 nM | 250 nM |  |  |  |  |  |  | 
